Results published in ChEMBL document CHEMBL1122319, “Substituted (2-phenoxyphenyl)acetic acids with antiinflammatory activity. 1” (J Med Chem, 1983).

What was measured:
Assay type in all cases: functional
Rattus norvegicus [1] = assay: Reduction in paw swelling at 100 mg/kg po dose in rat using adjuvant arthritis test; value is +6 indicates exacerbation of paw swelling.
Rattus norvegicus [2] = assay: Reduction in paw swelling at 100 mg/kg po dose in rat using adjuvant arthritis test; value is +12 indicates exacerbation of paw swelling.
Rattus norvegicus [3] = assay: Reduction in paw swelling at 100 mg/kg po dose in rat using adjuvant arthritis test; value is +9 indicates exacerbation of paw swelling.
Rattus norvegicus [4] = species: Rattus norvegicus; assay: Minimum ulcerogenic dose(MUD) of the compound.
Rattus norvegicus [5] = assay: Reduction in paw swelling at 100 mg/kg po dose in rat using adjuvant arthritis test.
Rattus norvegicus [6] = species: Rattus norvegicus; assay: (§1) Potency relative to [2-(2,4-Dichloro-phenoxy)-phenyl]-acetic acid in rat adjuvant arthritis test
Rattus norvegicus [7] = assay: Reduction in paw swelling at 100 mg/kg po dose in rat using adjuvant arthritis test; value is +7 indicates exacerbation of paw swelling.
Rattus norvegicus [8] = assay: Reduction in paw swelling at 100 mg/kg po dose in rat using adjuvant arthritis test; value is +1 indicates exacerbation of paw swelling.
Rattus norvegicus [9] = species: Rattus norvegicus; assay: Minimum ulcerogenic dose(MUD) of the compound;Value ranges from (400-800)
Rattus norvegicus [10] = assay: Reduction in paw swelling at 100 mg/kg po dose in rat using adjuvant arthritis test; value is +8 indicates exacerbation of paw swelling.
Rattus norvegicus [11] = assay: Reduction in paw swelling at 100 mg/kg po dose in rat using adjuvant arthritis test; value is +2 indicates exacerbation of paw swelling.
Rattus norvegicus [12] = assay: Reduction in paw swelling at 100 mg/kg po dose in rat using adjuvant arthritis test; value is +4 indicates exacerbation of paw swelling.
Rattus norvegicus [13] = assay: Reduction in paw swelling at 100 mg/kg po dose in rat using adjuvant arthritis test; value is +10 indicates exacerbation of paw swelling.
Rattus norvegicus [14] = assay: Reduction in paw swelling at 100 mg/kg po dose in rat using adjuvant arthritis test; value is +13 indicates exacerbation of paw swelling.
Rattus norvegicus [15] = assay: Reduction in paw swelling at 100 mg/kg po dose in rat using adjuvant arthritis test; value is +3 indicates exacerbation of paw swelling.
Rattus norvegicus [16] = assay: Reduction in paw swelling at 100 mg/kg po dose in rat using adjuvant arthritis test; value is +5 indicates exacerbation of paw swelling.
Rattus norvegicus [17] = assay: Reduction in paw swelling at 100 mg/kg po dose in rat using adjuvant arthritis test; value is +14 indicates exacerbation of paw swelling.
Rattus norvegicus [18] = assay: Reduction in paw swelling at 100 mg/kg po dose in rat using adjuvant arthritis test; value is +23 indicates exacerbation of paw swelling.
Rattus norvegicus [19] = species: Rattus norvegicus; assay: as §1; remark: listed apart in the source
How it was run: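 Established (therapeutic) adjuvant arthritis test in rats: the drug was given after arthritis had fully developed. Relative potency against the reference standard was derived from a three-dose-level assay based on paw volume changes.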

Rattus norvegicus [20] = assay: Reduction in paw swelling at 100 mg/kg po dose in rat using adjuvant arthritis test; value is +20 indicates exacerbation of paw swelling.

COc1ccc(Oc2ccc(C)cc2Cl)c(CC(=O)O)c1
Reduction (Rattus norvegicus [1]): 6

COc1cc(Oc2ccc(C)cc2Cl)c(CC(=O)O)cc1C
Reduction (Rattus norvegicus [2]): 12

Cc1ccc(Oc2cccc(O)c2CC(=O)O)c(Cl)c1
Reduction (Rattus norvegicus [3]): 9

Cc1ccc(Oc2ccc(C(C)(C)C)cc2Cl)c(CC(=O)O)c1
MUD (Rattus norvegicus [4]): >500 mg/kg
Reduction (Rattus norvegicus [5]): 34
Relative potency (Rattus norvegicus [6]): 1.6

Cc1ccc(Oc2cc(Cl)c(C)cc2CC(=O)O)c(Cl)c1
Reduction (Rattus norvegicus [7]): 7

Cc1ccc(Oc2cc(C)ccc2CC(=O)O)c(Cl)c1
Reduction (Rattus norvegicus [8]): 1

CCC(C)c1ccc(Oc2ccc(C)cc2CC(=O)O)c(Cl)c1 (stereo not drawn)
MUD (Rattus norvegicus [9]): 800 mg/kg
Reduction (Rattus norvegicus [5]): 42
Relative potency (Rattus norvegicus [6]): 3

O=C(O)/C=C/c1ccccc1Oc1ccc(Cl)cc1Cl
Reduction (Rattus norvegicus [10]): 8

CCCCc1ccc(Oc2ccc(C)cc2Cl)c(CC(=O)O)c1
Reduction (Rattus norvegicus [10]): 8

Cc1ccc(Oc2ccc(C3CCCCC3)cc2Cl)c(CC(=O)O)c1
Reduction (Rattus norvegicus [11]): 2

Cc1cc(Oc2ccc(Cl)cc2CC(=O)O)c(Cl)c(C)c1Cl
Reduction (Rattus norvegicus [5]): 41
Relative potency (Rattus norvegicus [6]): 1

CCc1ccc(Oc2ccc(C)cc2CC(=O)O)c(Cl)c1
MUD (Rattus norvegicus [4]): >800 mg/kg
Reduction (Rattus norvegicus [5]): 40
Relative potency (Rattus norvegicus [6]): 1.1

Cc1ccc(Oc2cc(C)cc(C)c2C)c(CC(=O)O)c1
Reduction (Rattus norvegicus [5]): 11
Relative potency (Rattus norvegicus [6]): 0.1

CCOC(=O)Cc1ccccc1Oc1ccc(Cl)cc1Cl
Reduction (Rattus norvegicus [5]): 34
Relative potency (Rattus norvegicus [6]): 0.5

Nc1cc(Cl)ccc1Oc1ccccc1CC(=O)O
Reduction (Rattus norvegicus [12]): 4

COc1cc(Cl)ccc1Oc1ccc(C)cc1CC(=O)O
Reduction (Rattus norvegicus [5]): 23
Relative potency (Rattus norvegicus [6]): 0.7

COc1cccc(Oc2ccc(C)cc2CC(=O)O)c1
Reduction (Rattus norvegicus [13]): 10

Cc1ccc(Oc2ccc(Cl)cc2Cl)c(CC(=O)O)c1
Reduction (Rattus norvegicus [5]): 29
Relative potency (Rattus norvegicus [6]): 0.8

CCc1ccc(Oc2ccc(C)cc2Cl)c(CC(=O)O)c1
Reduction (Rattus norvegicus [14]): 13

Cc1ccc(Oc2cccc(O)c2)c(CC(=O)O)c1
Reduction (Rattus norvegicus [15]): 3

Nc1ccc(Oc2ccccc2CC(=O)O)c(Cl)c1
Reduction (Rattus norvegicus [16]): 5

Cc1ccc(Oc2cc(C)c(C)cc2CC(=O)O)c(Cl)c1
Reduction (Rattus norvegicus [17]): 14

COc1ccc(CC(=O)O)c(Oc2ccc(C)cc2Cl)c1
Reduction (Rattus norvegicus [17]): 14

Cc1ccc(Oc2cc(Cl)ccc2C)c(CC(=O)O)c1
Reduction (Rattus norvegicus [5]): 15
Relative potency (Rattus norvegicus [6]): 0.2

Cc1ccc(Oc2c(Cl)cccc2CC(=O)O)c(Cl)c1
Reduction (Rattus norvegicus [18]): 23

CCc1cc(Cl)ccc1Oc1ccc(C)cc1CC(=O)O
Reduction (Rattus norvegicus [5]): 17
Relative potency (Rattus norvegicus [6]): 0.4

O=C(Cc1ccccc1Oc1ccc(Cl)cc1Cl)NO
Reduction (Rattus norvegicus [5]): 28%
Relative potency (Rattus norvegicus [19]): 1

O=C(O)Cc1ccccc1Oc1ccc(Cl)cc1Cl [FENCLOFENAC]
MUD (Rattus norvegicus [9]): 800 mg/kg
Reduction (Rattus norvegicus [5]): 36
Relative potency (Rattus norvegicus [6]): 1

Cc1cc(Oc2ccc(Cl)cc2CC(=O)O)c(Cl)cc1Cl
Reduction (Rattus norvegicus [5]): 40
Relative potency (Rattus norvegicus [6]): 0.6

Cc1ccc(Oc2cc(C(F)(F)F)cc(C(F)(F)F)c2)c(CC(=O)O)c1
Reduction (Rattus norvegicus [13]): 10

Cc1ccc(Oc2ccc(-c3ccccc3)cc2Cl)c(CC(=O)O)c1
Reduction (Rattus norvegicus [5]): 23
Relative potency (Rattus norvegicus [6]): 0.2

Cc1cc(Oc2ccccc2CC(=O)O)c(Cl)c(C)c1Cl
Reduction (Rattus norvegicus [5]): 34
Relative potency (Rattus norvegicus [6]): 1.2

OCCc1ccccc1Oc1ccc(Cl)cc1Cl
Reduction (Rattus norvegicus [5]): 32
Relative potency (Rattus norvegicus [6]): 0.7

Cc1ccc(Oc2ccc(C(C)C)cc2Cl)c(CC(=O)O)c1
Reduction (Rattus norvegicus [5]): 30
Relative potency (Rattus norvegicus [6]): 1.6

Cc1ccc(Oc2c(C)cccc2Cl)c(CC(=O)O)c1
Reduction (Rattus norvegicus [5]): 26
Relative potency (Rattus norvegicus [6]): 0.5

Cc1ccc(Oc2cc(C)c(Cl)cc2CC(=O)O)c(Cl)c1
Reduction (Rattus norvegicus [17]): 14

Cc1ccc(Oc2cc(O)ccc2CC(=O)O)c(Cl)c1
Reduction (Rattus norvegicus [20]): 20

CCCCCCCCCCCCc1ccc(Oc2ccc(C)cc2CC(=O)O)c(Cl)c1
Reduction (Rattus norvegicus [5]): 26%
Relative potency (Rattus norvegicus [6]): 0.3

O=C(O)Cc1ccccc1Oc1ccc(Br)cc1Br
Reduction (Rattus norvegicus [5]): 29
Relative potency (Rattus norvegicus [6]): 0.8
